Source: ChEMBL document CHEMBL4354861, “Re-Evaluating the Mechanism of Action of α,β-Unsaturated Carbonyl DUB Inhibitors b-AP15 and VLX1570: A Paradigmatic Example of Unspecific Protein Cross-linking with Michael Acceptor Motif-Containing Drugs” (J Med Chem, 2020)
Calls of active or inactive are those of the source. The rule behind the calls is not given here.

Experiments:
[1] = system: HeLa; test: Cytotoxicity in human HeLa cells assessed as reduction in cell viability incubated for 72 hrs Cell-titer Glo reagent based assay; assay type: functional
Summary of the method: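 Tumor lines grown at 37 °C, 5% CO2 with 10% FBS (DMEM for HeLa and SiHa; RPMI for HCT116) and exposed to compound for 72 h. Viability read by CellTiter Glo luminescence; IC50 derived from n=6.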

[2] = system: HUVEC; test: Cytotoxicity in human HUVEC cells assessed as reduction in cell viability incubated for 72 hrs Cell-titer Glo reagent based assay
Summary of the method: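 Endothelial HUVECs (EGM-2, 10% FBS) exposed to compound for 72 h, n=6. Viability read as CellTiter Glo luminescence and IC50 derived.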

[3] = system: HeLa; test: Inhibition of deubiquitinase in human HeLa cell extracts assessed as inhibition of HA-Ub-C2Br probe labeling at 1 to 100 uM incubated for 30 mins by immunoblot analysis; assay type: cell-free
[4] = system: HeLa; test: Inhibition of deubiquitinase in human HeLa cell extracts assessed as induction of accumulation of high molecular weight ubiquitylated proteins at 10 uM incubated for 2 hrs in presence of GSH by immunoblot analysis; assay type: cell-free

Q: For `C=CC(=O)N1C/C(=C\c2ccc([N+](=O)[O-])cc2)C(=O)/C(=C/c2ccc([N+](=O)[O-])cc2)C1`, which Activity [1] is on record?
A: The Activity was “Active”.

Q: And the Activity [2]?
A: Its Activity is “Toxic”.

Q: What about the inhibition [3] of the same compound?
A: Its inhibition is “Active”.

Q: And the inhibition [4]?
A: Its inhibition is “inactive”.
